Measured values published in PMC10769797 (The Oncologist, 2023).

Key:
[1] = test system: patients with advanced solid tumors; assay: Phase I dose-escalation safety: adverse events; type: in vivo, human
[2] = Plasma pharmacokinetics, noncompartmental analysis; type: in vivo, human
Summary of the method: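 Oral dosing QD (part A1) or TIW (part A2). Intensive plasma samples were taken after the dose on cycle 1 days 1 and 15, for up to 24 h (A1) or 48 h (A2). Cmax, Tmax, AUC(0-Inf) and terminal half-life came from plasma concentrations by standard noncompartmental analysis, with descriptive statistics.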

[3] = biological target: CDK7 (Homo sapiens, UniProt P50613); assay: CDK7-target occupancy assay; type: in vivo
CDK7, sequence (P50613 2-346 limits assumed): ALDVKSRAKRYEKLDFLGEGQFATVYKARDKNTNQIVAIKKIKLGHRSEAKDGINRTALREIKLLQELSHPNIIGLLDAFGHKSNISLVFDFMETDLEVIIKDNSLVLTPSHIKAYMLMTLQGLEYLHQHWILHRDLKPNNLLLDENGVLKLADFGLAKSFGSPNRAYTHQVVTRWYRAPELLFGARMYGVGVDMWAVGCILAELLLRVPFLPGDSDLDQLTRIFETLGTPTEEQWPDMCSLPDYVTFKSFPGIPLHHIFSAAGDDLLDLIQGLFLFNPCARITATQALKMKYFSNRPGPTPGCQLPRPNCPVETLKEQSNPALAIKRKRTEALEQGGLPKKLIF
CDK7, sequence (P51946 whole entry partner): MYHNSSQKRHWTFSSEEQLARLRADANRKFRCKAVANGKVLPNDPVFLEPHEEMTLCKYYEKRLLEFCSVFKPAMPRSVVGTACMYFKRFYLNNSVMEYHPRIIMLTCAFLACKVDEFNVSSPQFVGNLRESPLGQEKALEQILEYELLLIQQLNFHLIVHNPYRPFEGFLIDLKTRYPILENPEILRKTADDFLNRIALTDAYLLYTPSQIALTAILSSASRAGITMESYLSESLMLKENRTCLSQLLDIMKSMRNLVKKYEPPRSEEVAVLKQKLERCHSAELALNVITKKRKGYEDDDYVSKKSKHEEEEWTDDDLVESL
CDK7, sequence (P51948 whole entry partner): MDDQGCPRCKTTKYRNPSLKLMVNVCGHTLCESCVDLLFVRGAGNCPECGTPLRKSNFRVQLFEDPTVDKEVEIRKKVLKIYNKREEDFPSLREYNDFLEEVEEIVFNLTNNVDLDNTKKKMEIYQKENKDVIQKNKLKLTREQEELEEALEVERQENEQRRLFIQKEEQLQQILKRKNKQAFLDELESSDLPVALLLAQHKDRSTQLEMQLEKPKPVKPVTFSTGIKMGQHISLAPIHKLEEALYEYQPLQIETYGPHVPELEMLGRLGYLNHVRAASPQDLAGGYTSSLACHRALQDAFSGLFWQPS
Summary of the method: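 Skin biopsies were taken at baseline (≤14 days pre-dose) and 6–8 h postdose on days 1 and 15; PBMCs predose day 1 and 8 h postdose days 1 and 15. Lysates were labelled with a biotinylated probe. Anti-cyclin H captured CDK7/cyclin H on MSD plates. Unbound CDK7 was read with SULFO-TAG streptavidin, total with anti-CDK7 mAb. Skin occupancy was baseline-normalised unbound/total; PBMC occupancy was unbound versus day-1 predose.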

[4] = test system: patients with advanced solid tumors; details: phase I study; cited from earlier work
[5] = test system: POLR2A expression; details: cited from earlier work

## Cc1cc(NC2CCN(C(=O)OC3CCN(C(=O)/C=C/CN(C)C)C3)CC2)n2ncc(C(C)C)c2n1 (centres unmarked) [LY3405105]
[1]; QD (N = 43), Any grade
  Patients with ≥1 SAE related to study treatment: 7 (16) n (%)
  Patients with ≥1 TRAE: 29 (67) n (%)
  SAE related to study treatment: Abdominal pain: 1 (2) n (%)
  SAE related to study treatment: Acute kidney injury: 1 (2) n (%)
  SAE related to study treatment: Alanine aminotransferase increase: 1 (2) n (%)
  SAE related to study treatment: Diarrhea: 2 (5) n (%)
  SAE related to study treatment: Dyspnea: 1 (2) n (%)
  SAE related to study treatment: Hypotension: 1 (2) n (%)
  SAE related to study treatment: Mucosal inflammation: 1 (2) n (%)
  SAE related to study treatment: Nausea: 1 (2) n (%)
  SAE related to study treatment: Ophthalmic herpes zoster: 1 (2) n (%)
  SAE related to study treatment: Platelet count decrease: 1 (2) n (%)
  TRAE: Abdominal pain: 6 (14) n (%)
  TRAE: Anemia: 5 (12) n (%)
  TRAE: Asthenia: 2 (5) n (%)
  TRAE: Diarrhea: 18 (42) n (%)
  TRAE: Fatigue: 8 (19) n (%)
  TRAE: Nausea: 9 (21) n (%)
  TRAE: Platelet count decrease: 6 (14) n (%)
  TRAE: Vomiting: 8 (19) n (%)
[1]; QD (N = 43), ≥Grade 3
  Patients with ≥1 SAE related to study treatment: 6 (14) n (%)
  Patients with ≥1 TRAE: 10 (23) n (%)
  SAE related to study treatment: Abdominal pain: 0 n (%)
  SAE related to study treatment: Acute kidney injury: 1 (2) n (%)
  SAE related to study treatment: Alanine aminotransferase increase: 1 (2) n (%)
  SAE related to study treatment: Diarrhea: 2 (5) n (%)
  SAE related to study treatment: Dyspnea: 1 (2) n (%)
  SAE related to study treatment: Hypotension: 0 n (%)
  SAE related to study treatment: Mucosal inflammation: 1 (2) n (%)
  SAE related to study treatment: Nausea: 1 (2) n (%)
  SAE related to study treatment: Ophthalmic herpes zoster: 1 (2) n (%)
  SAE related to study treatment: Platelet count decrease: 1 (2) n (%)
  TRAE: Abdominal pain: 0 n (%)
  TRAE: Anemia: 2 (5) n (%)
  TRAE: Asthenia: 0 n (%)
  TRAE: Diarrhea: 2 (5) n (%)
  TRAE: Fatigue: 1 (2) n (%)
  TRAE: Nausea: 1 (2) n (%)
  TRAE: Platelet count decrease: 3 (7) n (%)
  TRAE: Vomiting: 0 n (%)
[1]; QD, oral monotherapy, patients
  Maximum tolerated dose (MTD): 20 mg
  Recommended phase II dose (RP2D): 20 mg
[1]; TIW (N = 11), Any grade
  Patients with ≥1 SAE related to study treatment: 0 n (%)
  Patients with ≥1 TRAE: 6 (55) n (%)
  SAE related to study treatment: Abdominal pain: 0 n (%)
  SAE related to study treatment: Acute kidney injury: 0 n (%)
  SAE related to study treatment: Alanine aminotransferase increase: 0 n (%)
  SAE related to study treatment: Diarrhea: 0 n (%)
  SAE related to study treatment: Dyspnea: 0 n (%)
  SAE related to study treatment: Hypotension: 0 n (%)
  SAE related to study treatment: Mucosal inflammation: 0 n (%)
  SAE related to study treatment: Nausea: 0 n (%)
  SAE related to study treatment: Ophthalmic herpes zoster: 0 n (%)
  SAE related to study treatment: Platelet count decrease: 0 n (%)
  TRAE: Abdominal pain: 0 n (%)
  TRAE: Anemia: 1 (9) n (%)
  TRAE: Asthenia: 4 (36) n (%)
  TRAE: Diarrhea: 0 n (%)
  TRAE: Fatigue: 0 n (%)
  TRAE: Nausea: 1 (9) n (%)
  TRAE: Platelet count decrease: 0 n (%)
  TRAE: Vomiting: 0 n (%)
[1]; TIW (N = 11), ≥Grade 3
  Patients with ≥1 SAE related to study treatment: 0 n (%)
  Patients with ≥1 TRAE: 0 n (%)
  SAE related to study treatment: Abdominal pain: 0 n (%)
  SAE related to study treatment: Acute kidney injury: 0 n (%)
  SAE related to study treatment: Alanine aminotransferase increase: 0 n (%)
  SAE related to study treatment: Diarrhea: 0 n (%)
  SAE related to study treatment: Dyspnea: 0 n (%)
  SAE related to study treatment: Hypotension: 0 n (%)
  SAE related to study treatment: Mucosal inflammation: 0 n (%)
  SAE related to study treatment: Nausea: 0 n (%)
  SAE related to study treatment: Ophthalmic herpes zoster: 0 n (%)
  SAE related to study treatment: Platelet count decrease: 0 n (%)
  TRAE: Abdominal pain: 0 n (%)
  TRAE: Anemia: 0 n (%)
  TRAE: Asthenia: 0 n (%)
  TRAE: Diarrhea: 0 n (%)
  TRAE: Fatigue: 0 n (%)
  TRAE: Nausea: 0 n (%)
  TRAE: Platelet count decrease: 0 n (%)
  TRAE: Vomiting: 0 n (%)
[1]; Total (N = 54), Any grade
  Patients with ≥1 SAE related to study treatment: 7 (13) n (%)
  Patients with ≥1 TRAE: 35 (65) n (%)
  SAE related to study treatment: Abdominal pain: 1 (2) n (%)
  SAE related to study treatment: Acute kidney injury: 1 (2) n (%)
  SAE related to study treatment: Alanine aminotransferase increase: 1 (2) n (%)
  SAE related to study treatment: Diarrhea: 2 (4) n (%)
  SAE related to study treatment: Dyspnea: 1 (2) n (%)
  SAE related to study treatment: Hypotension: 1 (2) n (%)
  SAE related to study treatment: Mucosal inflammation: 1 (2) n (%)
  SAE related to study treatment: Nausea: 1 (2) n (%)
  SAE related to study treatment: Ophthalmic herpes zoster: 1 (2) n (%)
  SAE related to study treatment: Platelet count decrease: 1 (2) n (%)
  TRAE: Abdominal pain: 6 (11) n (%)
  TRAE: Anemia: 6 (11) n (%)
  TRAE: Asthenia: 6 (11) n (%)
  TRAE: Diarrhea: 18 (33) n (%)
  TRAE: Fatigue: 8 (15) n (%)
  TRAE: Nausea: 10 (19) n (%)
  TRAE: Platelet count decrease: 6 (11) n (%)
  TRAE: Vomiting: 8 (15) n (%)
[1]; Total (N = 54), ≥Grade 3
  Patients with ≥1 SAE related to study treatment: 6 (11) n (%)
  Patients with ≥1 TRAE: 10 (19) n (%)
  SAE related to study treatment: Abdominal pain: 0 n (%)
  SAE related to study treatment: Acute kidney injury: 1 (2) n (%)
  SAE related to study treatment: Alanine aminotransferase increase: 1 (2) n (%)
  SAE related to study treatment: Diarrhea: 2 (4) n (%)
  SAE related to study treatment: Dyspnea: 1 (2) n (%)
  SAE related to study treatment: Hypotension: 0 n (%)
  SAE related to study treatment: Mucosal inflammation: 1 (2) n (%)
  SAE related to study treatment: Nausea: 1 (2) n (%)
  SAE related to study treatment: Ophthalmic herpes zoster: 1 (2) n (%)
  SAE related to study treatment: Platelet count decrease: 1 (2) n (%)
  TRAE: Abdominal pain: 0 n (%)
  TRAE: Anemia: 2 (4) n (%)
  TRAE: Asthenia: 0 n (%)
  TRAE: Diarrhea: 2 (4) n (%)
  TRAE: Fatigue: 1 (2) n (%)
  TRAE: Nausea: 1 (2) n (%)
  TRAE: Platelet count decrease: 3 (6) n (%)
  TRAE: Vomiting: 0 n (%)
[1]; all 54 enrolled patients, all DLTs in part A1 (QD)
  Patients with dose-limiting toxicities: Seven
[1]; all patients (N = 54)
  Patients reporting at least one treatment-related adverse event (TRAE): 64.8%
[1]; part A1, 20 mg QD
  Dose-limiting toxicity: no DLT was observed
[1]; part A1, 1, 2, 4, 8, 15, or 30 mg QD
  Dose-limiting toxicity: no DLT was observed
[1]; part A1, corresponds to doses of 30 to 45 mg QD
  Start of the steady-state AUC range where DLTs were observed: approximately 1000 ng h/mL
[1]; part A2 (TIW), 2 mg, 4 mg, or 8 mg
  Dose-limiting toxicity: no DLT was observed
[2]; 1 to 45 mg QD day 1, 1 to 35 mg QD day 15, 2 to 8 mg TIW day 1 and day 15
  Dose dependence of plasma exposure: exposures increased with dose
[2]; oral dosing, assessed in the TIW group
  Geometric mean terminal elimination half-life: 15 to 19 h
[2]; oral dosing, patients
  Median time to maximum concentration: 1 to 2 h
[3]; QD, steady state on day 15
  Dose at which near maximal CDK7-target occupancy was achieved: ≥ 15 mg
[3]; highest observed in the trial
  CDK7-target occupancy observed: up to 90%
[3]; part A1, skin, day 15, corresponds to doses at 15 mg QD
  Steady-state AUC above which maximum skin target occupancy occurred: approximately 500 ng h/mL
[3]; skin and peripheral blood, day 15, ≥15 mg QD
  CDK7-target occupancy (near maximal): 75%
[3]; ≥15 mg once daily
  CDK7 target occupancy: > 75%

## CC1(C)CC[C@H](Nc2ncc(C(F)(F)F)c(-c3c[nH]c4c(P(C)(C)=O)c(C#N)ccc34)n2)CN1 [SY-5609]
[4]
  DLTs: cytopenia, gastrointestinal toxicity, and hypotension
  Most frequent TEAEs: gastrointestinal toxicity, fatigue, thrombocytopenia, and anemia
[5]; CDK7-target occupancy up to 100%
  POLR2A expression change compared with baseline: 4-5 fold
[5]; at 75% CDK7-target occupancy
  POLR2A expression change in PBMCs: approximately 2.5 fold
